Consider 25 compounds from PubChem BioAssay AID602266 (Broad Institute, 2012).

Records with an inconclusive call do not appear. Active and inactive are the calls of the source.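 The calls were made as follows: active = compounds whose fitted half-maximal inhibition dose is at most double their top valid tested dose; inconclusive = flat curve with 30 to 70% inhibition, or poor fit; inactive = the rest.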

In one assay the test system is NIH-3T3 HGL cells, heat shock, Hsp90aa mRNA qPCR. As to the kind of experiment: lowered Hsp90aa transcript levels after heat shock – NIH-3T3 cells, RT-qPCR, cherry-pick, orthogonal assay for HSF1 inhibitor project, dose response (AID 602266).
Settings: not given
The method, boiled down: (§1)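 Assay system: HGL cells, NIH-3T3 mouse fibroblasts with HSE-driven GFP/luciferase construct. Timing: overnight plating, 90-min compound pretreatment, 90-min heat shock, 1-h recovery. Signal: Two-step multiplex TaqMan RT-qPCR.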
In general terms: Real-time PCR tracks product formation cycle by cycle.
Turning to `CC1=C(C(=O)OCc2ccc3c(c2)OCO3)C(c2ccc(F)cc2)NC(=O)N1` (stereo not given), the AC50 (usually the concentration at which the activity in the assay is half-maximal) is 1390 nM.

System in a further assay: not listed separately
The assay is described as above. The note with it: NIH-3T3 HGL cells, heat shock, Hsp90aa mRNA qPCR; at 26 µM (top of the series). The method, boiled down:
as §1
In the case of `CCOc1ccc(OCc2cccc(C(=O)N/N=C/c3cccnc3)c2)cc1`, the activity change, negative = inhibition is 37.3% (inactive).

`O=[N+]([O-])c1nn(-c2ccc3c(c2)OCCO3)n(O)c1=Nc1ccccc1`: the activity change, negative = inhibition is 29% (inactive). Still for that read-out and setting: the figure for `CC12CCC(=O)C=C1CCC1C2C(O)CC2(C)C1CCC2(O)C(=O)CO` (stereo not given) is 4.01% (inactive); for `CC(=O)[C@@]1(O)C(C)CC2C3C=C(C)C4=Cc5c(cnn5-c5ccccc5)C[C@]4(C)C3C(O)C[C@@]21C` (stereo not given in full) it is 97.3% (inactive). For the compound `CC1CCCN(c2ncnc3c2cnn3-c2ccc(Cl)cc2)C1` (stereo not given), the activity change, negative = inhibition is 28.9% (inactive).

As for `O=C(Nc1ccc(F)cc1F)c1cc2nc3c(c(C(F)(F)F)n2n1)CCCC3`, the activity change, negative = inhibition was 2.56% (inactive). Same read-out and setting: the same measure for `Cc1cccc(-n2ncc3c(N(C)C4CCCCC4)ncnc32)c1`: 27% (inactive); for `CC(C)(C)c1ccc(/C=N/Nc2cccc(C(=O)O)c2)cc1`: 12.9% (inactive); for `CN(C(=O)OC(C)(C)C)c1ccc(-c2nc3ccccc3s2)cc1`: 46.6% (inactive). The same measure, in the same setting: the same measure for `CC(C)Sc1nc(SCC(=O)NCc2ccco2)c2c3c(sc2n1)COC(C)(C)C3`: 52.6% (inactive); for `Cc1ccc(/C=N/Nc2ccc(C(=O)O)cc2)s1`: 32.5% (inactive). On the same count and under the same terms, the figure for `O=c1c2ccccc2sc2ccc(C#CC3(O)CCCCC3)cc12` is 49.4% (inactive); for `CC1CCN(c2ccc(-c3cccc(NC(=O)C(F)(F)F)c3)nn2)CC1` it is 37.6% (inactive); for `CC(=O)OCC(=O)[C@@]12OC(C)(C)O[C@@H]1CC1C3C[C@H](F)C4=CC(=O)C=CC4(C)[C@@]3(F)C(O)CC12C` (stereo not given in full) it is -1.11% (inactive). `C(=N\Nc1nc2ccccc2s1)/c1ccccn1`: the activity change, negative = inhibition is 82.6% (inactive). For `O=C(CN1C(=O)c2ccccc2S1(=O)=O)c1ccc2c(c1)OCCCO2`, the activity change, negative = inhibition is 13.4% (inactive). Still for that read-out and setting: the same measure for `C[C@]12C=CC(=O)C=C1CC[C@@H]1[C@@H]2[C@@H](O)C[C@@]2(C)[C@H]1CC[C@]2(O)C(=O)CO`: 4.41% (inactive).

For the compound `Cc1nc(SCC(=O)Nc2nc3ccccc3s2)c(C#N)c(C)c1C`, the activity change, negative = inhibition was 7.25% (inactive). Consider `COC(=O)c1ccccc1NC(=O)c1ccc(-c2ccc(Br)cc2)o1`, for which the activity change, negative = inhibition was 4.07% (inactive). Consider `C[C@@H]1C[C@H]2[C@@H]3CCC4=CC(=O)C=C[C@]4(C)[C@@]3(F)[C@@H](O)C[C@]2(C)[C@@]1(O)C(=O)CO`, for which the activity change, negative = inhibition is 6.93% (inactive). On to `CCS(=O)(=O)N1Cc2ccccc2CC1C(=O)Nc1nc2ccccc2s1` (stereo not given), for which the activity change, negative = inhibition is 33.2% (inactive). Still for that read-out and setting: the figure for `CCC(=O)O[C@]1(C(=O)CCl)[C@@H](C)C[C@H]2[C@@H]3CCC4=CC(=O)C=C[C@]4(C)[C@@]3(F)[C@@H](O)C[C@@]21C` is 30.2% (inactive); for `N#CCCCC#Cc1ccc2c(c1)COc1c3ccccc3nn1-2` it is 65.7% (inactive); for `Cc1c(-c2nc(-c3ccc(C(C)(C)C)cc3)no2)n(C)oc1=O` it is 18.8% (inactive).
